Lung fibro prol – blocks proliferation of human lung fibroblasts. LL 47 human lung fibroblast viability, ATP luminescence; hits give low values. viability, % at 10 µM. 85,000 tested, 1.1% active. AID 719;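 active = viability at or below 50% in the single dose screen; inactive = viability above 50%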;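 also: compound exposure lasted 72 h before the ATP readout; 100% = median luminescence of untreated cell-only wells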
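Signal: luminescent ATP detection, CellTiter-Glo; assay system: LL 47 human lung fibroblasts; input: 1,150 cells/well; incubation: overnight cell rest, 72 h compound treatment at 37 °C; measure: % viability versus median cells-only luminescence; medium: IMEM growth medium with 15% fetal bovine serum; dosing: compound addition at 0.1% DMSO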
H69AR inhibit – growth inhibitors of human H69AR lung tumor cells. H69AR lung tumor viability, ATP luminescence, 72 h; hits give low values. viability, % at 10 µM. 85,000 tested, 6% active;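 active = viability at or below 40%; inactive = viability above 40%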;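 also: multidrug resistant small cell line overexpressing MRP-1 efflux transporter; 100% = mean luminescence of untreated control wells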
HUVEC inhibit – inhibitors of human endothelial cell proliferation; 86,000 tested, 1.1% active; HUVEC proliferation, CellTiter-Glo luminescence, 72 h; hits give low values; viability, % at 10 µM (by protocol);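 active = viability at or below 30%; inactive = viability above 30%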;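 also: 100% = median luminescence of DMSO-only cell control wells on each plate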
PTEN del growth – growth suppressors of cells with PTEN tumor suppressor deletion; viability, % at 10 µM; AID 827; HCT116 PTEN-null viability, CellTiter-Glo, 60 h; hits give low values; 140,000 tested, 1.2% active;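 active = viability at or below a set limit, 4 SD under the median of all tested compounds, cut at about 3.7% in these data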;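 also: PTEN knockout HCT116 line with beta catenin targeted HCT116 as companion control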
HCT116 bCat-KO – beta-catenin-lacking colon tumor cell growth suppression | HCT116 beta-catenin knockout viability, CellTiter-Glo, 60 h; hits give low values | 140,000 tested, 1.5% active | viability, % at 10 µM;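 active = viability at or under a set limit, the compound median less 4 SD, cut at about 6% in these data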;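 also: 0% = Hyamine 1622 control at 20 µM and 100% = untreated cell control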
Active calls of the source: *. This is one part of a sample in which hits are shown more often than they occur.

Screening Clc1cccc(-c2nnc3sc(-c4ccccc4)nn23)c1 returned Lung fibro prol 103.6, H69AR inhibit 84.5 and HUVEC inhibit 102.1.
Cc1ccc(-n2nc(C)c(C3C(C#N)=C(N)OC4=C3C(=O)CCC4)c2Cl)cc1 (stereo unspecified) was read as Lung fibro prol 91.7, H69AR inhibit 50.7 and HUVEC inhibit 90.5.
For O=S(=O)(c1ccc(Br)c2nsnc12)N1CCOCC1 the results were PTEN del growth 86.5 and HCT116 bCat-KO 63.5.
For CCOC(=O)c1cnn(-c2ncnc3c2cnn3Cc2ccccc2)c1N the results were Lung fibro prol 91.5, H69AR inhibit 25.7* and HUVEC inhibit 20.1*.
`COc1cc(C(=O)Nc2nc3ccccc3s2)ccc1OCc1c(C)noc1C` gave Lung fibro prol 79.9, H69AR inhibit 18.6*, HUVEC inhibit 74.4, PTEN del growth 47.5 and HCT116 bCat-KO 58.3.
`O=C(O)c1ccc(N=NN2CCCCCC2)cc1` gave PTEN del growth 104.0 and HCT116 bCat-KO 90.8.
Screening CC(Nc1nc(N2CCN(S(C)(=O)=O)CC2)nc2ccccc12)c1ccccc1 (stereo unspecified) returned Lung fibro prol 78.7, H69AR inhibit 81.9, HUVEC inhibit 13.7*, PTEN del growth 67.3 and HCT116 bCat-KO 76.0.
CN(C)CCN(C(=O)c1cc(Cl)sc1Cl)c1nc2ccc(F)cc2s1 was read as PTEN del growth 91.3 and HCT116 bCat-KO 93.5.
For CCn1c(SCC(=O)N/N=C/c2c[nH]c3ccccc23)nnc1-c1ccc(Cl)cc1 the results were PTEN del growth 47.2 and HCT116 bCat-KO 57.5.
Screening CCOC(=O)Nc1cc(=O)c2ccccc2o1 returned H69AR inhibit 14.3*, HUVEC inhibit 61.4, PTEN del growth 26.9 and HCT116 bCat-KO 23.6.
Screening Cc1cc(C)nc(NC2=NCCN2C(=O)Nc2ccc(Cl)c(Cl)c2)n1 returned Lung fibro prol 85.2, H69AR inhibit 22.2* and HUVEC inhibit 64.9.
Screening Cc1ccc2c(c1)-c1nc3ccccc3cc1C2=NC1CCCCC1 returned PTEN del growth 2.8* and HCT116 bCat-KO 8.3.
COC(=O)[C@@]1(Cc2ccccc2)[C@@H]2C(=CC(=O)[C@H]2CC(=O)C(=O)N(C)C)CN1C(=O)c1ccccc1 was read as PTEN del growth 1.7* and HCT116 bCat-KO 2.4*.
`CCC(C)NCCCCOc1ccc(Cl)cc1C` (stereo unspecified) gave PTEN del growth 68.6 and HCT116 bCat-KO 69.5.
CC(=O)c1ccc(Sc2nnnn2-c2ccccc2)c([N+](=O)[O-])c1 was read as PTEN del growth 5.8 and HCT116 bCat-KO 5.7*.
Screening Cc1ccc(Cl)cc1N1CCN(Cc2nc3c(c(=O)[nH]c(=O)n3C)n2CCc2ccccc2)CC1 returned Lung fibro prol 17.7*, H69AR inhibit 4.3*, HUVEC inhibit 36.9, PTEN del growth 16.9 and HCT116 bCat-KO 11.1.
O=C(COc1cccc2c1CCN(Cc1ccc(Br)cc1)C2=O)NCc1ccco1 was read as PTEN del growth 100.0 and HCT116 bCat-KO 93.0.
`COc1ccccc1NS(=O)(=O)c1ccc(NC(C)=O)cc1` gave Lung fibro prol 104.8, H69AR inhibit 95.4, HUVEC inhibit 95.6, PTEN del growth 85.6 and HCT116 bCat-KO 91.5.
Screening O=C(COC(=O)c1cccc(S(=O)(=O)N2CCc3ccccc32)c1)Nc1ccc(Cl)cn1 returned PTEN del growth 87.0 and HCT116 bCat-KO 84.9.
O=C(CCN1CCN(CCC(=O)c2ccccc2)CC1)c1ccccc1 was read as Lung fibro prol 92.7, H69AR inhibit 1.2* and HUVEC inhibit 95.7.
CCOc1ccc(Br)cc1C1C(C(=O)OC)=C(N)Oc2cc(N(C)C)ccc21 (stereo unspecified) was read as Lung fibro prol 57.2, H69AR inhibit 25.4*, HUVEC inhibit 45.8, PTEN del growth 14.2 and HCT116 bCat-KO 17.1.
Screening O=C(NCc1cccs1)C(=O)NCC1OCCCN1S(=O)(=O)c1ccccc1 (stereo unspecified) returned PTEN del growth 92.7 and HCT116 bCat-KO 86.5.
`CC(C)C(c1nnnn1C(C)(C)C)N1CCC(Cc2ccccc2)CC1` (stereo unspecified) gave PTEN del growth 83.2 and HCT116 bCat-KO 76.5.
For CC1(C)Cc2c(c(N3CCOCC3)nc3sc4c(NCc5ccccc5)nnnc4c23)CS1 the results were Lung fibro prol 17.6*, H69AR inhibit 2.0*, HUVEC inhibit 24.4*, PTEN del growth 3.2* and HCT116 bCat-KO 6.7.
`OC1C2CN3CCN(C2)CC1(Cc1ccccc1)C3` (stereo unspecified) gave Lung fibro prol 93.0, H69AR inhibit 92.8, HUVEC inhibit 95.3, PTEN del growth 0.7* and HCT116 bCat-KO 1.4*.
For CCN(CC)CCNc1nc2cc(OC)c(OC)cc2c2nc(-c3ccccc3)nn12 the results were Lung fibro prol 2.7*, H69AR inhibit 15.5*, HUVEC inhibit 10.8*, PTEN del growth 1.2* and HCT116 bCat-KO 1.7*.
COC(=O)c1cc(=O)n(CCc2ccc(OC)cc2)c(=Nc2ccc(F)c(Cl)c2)s1 was read as Lung fibro prol 62.1, H69AR inhibit 1.7*, HUVEC inhibit 21.9*, PTEN del growth 6.7 and HCT116 bCat-KO 6.5.
Cc1occc1-c1nnc(SCC(=O)Nc2nc3ccccc3s2)o1 was read as Lung fibro prol 96.2, H69AR inhibit 84.0, HUVEC inhibit 92.7, PTEN del growth 107.6 and HCT116 bCat-KO 94.2.
`CC(=O)N1CCN(CC(=O)Nc2ccccc2Sc2ccccc2)CC1` gave PTEN del growth 91.7 and HCT116 bCat-KO 93.6.
For CCCCCn1c(=O)[nH]c2cc(C(=O)N3CCN(Cc4ccc5c(c4)OCO5)CC3)ccc2c1=O the results were Lung fibro prol 61.5, H69AR inhibit 9.3*, HUVEC inhibit 45.0, PTEN del growth 18.0 and HCT116 bCat-KO 16.5.
For O=C(CN1CCN(S(=O)(=O)c2ccc(F)cc2)CC1)Nc1ccc2c(c1)OCO2 the results were Lung fibro prol 48.4*, H69AR inhibit 115.6, HUVEC inhibit 91.0, PTEN del growth 98.3 and HCT116 bCat-KO 106.5.
Cc1cc2ncn(/N=C/c3ccc([N+](=O)[O-])o3)c2cc1C was read as PTEN del growth 1.6* and HCT116 bCat-KO 2.5*.
Screening C=C(C(=O)c1ccccc1)C(CC(=O)c1ccccc1)c1ccccc1 (stereo unspecified) returned PTEN del growth 3.1* and HCT116 bCat-KO 4.8*.
For CCOC(=O)/C=C1\SCC(=O)N1CC(=O)NC(C)c1ccc(F)cc1 (stereo unspecified) the results were PTEN del growth 84.5 and HCT116 bCat-KO 88.1.
C=C1[C@@H](C)C2[C@H](Cc3ccccc3)NC(=O)[C@]23OC(=O)CC[C@H](O)CCC[C@H](C)C/C=C/[C@H]3[C@@H]1O (stereo partly specified) was read as Lung fibro prol 25.1*, H69AR inhibit 37.9* and HUVEC inhibit 15.3*.
